Assay outcomes from PubChem BioAssay.
Rtt109 Vps75: blocks Candida albicans Rtt109/Vps75 acetyltransferase activity; Q5AAJ8; purified Rtt109/Vps75, ThioGlo CoA-SH fluorescence, 4 h; inhibition, % at 34.9 µM; 330,000 tested, 0.16% active; AID 540336;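 active means inhibition of at least 50% in every replicate; inconclusive means best replicate reaches 50% inhibition but some replicates fall short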
Env fusion inh: inhibitors of HIV Env-mediated cell fusion. HeLa-JRFL Env/CEM21 cell fusion, luciferase. inhibition, % at 12.3 µM. 360,000 tested, 1.1% active. AID 651610;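 active means mean replicate inhibition score of at least 50 and every replicate individually at or above 50; inconclusive means only one of the two criteria met; inactive means mean below 50 and not all replicates reaching 50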
SR-BI uptake up: activators of SR-BI mediated HDL lipid uptake; CHO ldlA[mSR-BI] cells, DiI-HDL uptake fluorescence, 3 h; 100 = double the neutral-control signal; activation, % at 12.5 µM; 320,000 tested, 0.096% active;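 active means mean replicate activation of at least 60% and every replicate at or above 60%; inconclusive means mean or all-replicate condition met, but not both; inactive means mean below 60% and not all replicates reaching 60%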
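Test system: SR-BI-overexpressing, LDLR-lacking CHO cells. Measured by: DiI fluorescence, bottom read. Medium: Ham's F12 with 0.5% BSA, HEPES 25 mM, pH 7.4. Timing: 3 h uptake period with compound, 37 °C.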
Glyco luc inh: N-linked glycosylation inhibition; D54 ERlucT glycosylation luciferase reporter, 24 h; percent of 100 nM tunicamycin response; reporter increase, % at 12.5 µM; 360,000 tested, 0.23% active; AID 588692;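 active means mean luciferase reporter signal, scaled so untreated is 0 and the glycosylation-blocking control 100, at or above a set limit in every replicate; inconclusive means mean reaches the limit but not every replicate does; inactive means mean below the limit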;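 further: luciferase carries N-glycosylation sites so blocking glycosylation raises the light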
PglD DTNB: inhibitors of Campylobacter jejuni PglD acetyltransferase | purified PglD enzyme, DTNB colorimetric CoA detection | inhibition, % at 12.5 µM | 360,000 tested, 0.098% active; in the data active means inhibition above about 16%, passing the limit was not always enough; inconclusive means no clear call, values can overlap the other calls
SR-BI DiI inh: blocks mouse SR-BI lipid uptake from DiI-HDL | Q61009 | ldlA[mSR-BI] CHO cells, DiI-HDL uptake fluorescence, 3 h | inhibition, % at 12.5 µM | 320,000 tested, 0.96% active | AID 488896;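 active means mean replicate inhibition of at least 70% and a set share of replicates each scoring 70 or more; inconclusive means meets just one of the two criteria; inactive means fails both criteria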
Target sequence (Q61009 whole entry, looked up): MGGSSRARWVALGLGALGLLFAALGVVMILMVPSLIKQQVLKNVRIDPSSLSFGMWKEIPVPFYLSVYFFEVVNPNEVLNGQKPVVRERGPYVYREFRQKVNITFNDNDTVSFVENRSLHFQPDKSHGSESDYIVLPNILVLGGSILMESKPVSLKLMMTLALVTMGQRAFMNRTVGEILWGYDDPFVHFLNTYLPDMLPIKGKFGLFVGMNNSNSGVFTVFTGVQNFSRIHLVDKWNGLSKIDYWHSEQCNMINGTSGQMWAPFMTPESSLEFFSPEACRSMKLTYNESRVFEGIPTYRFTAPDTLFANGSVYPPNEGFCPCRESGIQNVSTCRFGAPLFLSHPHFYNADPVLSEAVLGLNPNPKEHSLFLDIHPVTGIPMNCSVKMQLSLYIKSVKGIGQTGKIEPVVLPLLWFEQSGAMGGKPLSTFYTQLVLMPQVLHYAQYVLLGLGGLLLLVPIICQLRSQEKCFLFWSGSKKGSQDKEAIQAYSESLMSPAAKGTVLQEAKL
Large screens that a line does not name were inactive; [ ] = dose if it differs, or a comment. Sampled rows, rich in hits. Any-hit rate of the full collection: about 1.9%.

O=C(c1ccc(C(F)(F)F)cc1)N1CCC(=O)N(C(COCc2ccccc2)Cc2ccccc2)CC1 (centres undefined)	Env fusion inh 63.3
C[C@H]1CN([C@@H](C)CO)C(=O)c2cc(C#CC3CC3)cnc2O[C@@H]1CN(C)S(C)(=O)=O	none (no result: Rtt109 Vps75, SR-BI uptake up, Glyco luc inh, SR-BI DiI inh)
C[C@@H]1CN([C@@H](C)CO)C(=O)c2cc(NC(=O)Cc3ccccc3)ccc2O[C@@H](C)CCCCO[C@@H]1CN(C)S(=O)(=O)c1ccc(F)cc1	none (no result: Rtt109 Vps75, SR-BI uptake up, Glyco luc inh, SR-BI DiI inh)
CCOc1cc(NC(=S)NC)c(OCC)cc1NC(=O)c1ccc(OC)cc1	SR-BI DiI inh 82
Cc1ccc(C)c(CN2C(=O)C(C)Oc3ccc(C)cc32)c1 (centres undefined)	SR-BI DiI inh 77
CN(C)C(=O)[C@H]1[C@H](CO)[C@H]2Cn3c(cccc3=O)[C@H]2N1C(=O)C1CCCCC1	none (no result: Rtt109 Vps75, Env fusion inh, SR-BI uptake up, Glyco luc inh, SR-BI DiI inh)
COCC(=O)Nc1ccc2c(c1)C(=O)N(C)C[C@@H](OC)[C@H](C)CN(C(=O)c1cnccn1)[C@H](C)CO2	none (no result: Rtt109 Vps75, Env fusion inh, SR-BI uptake up, Glyco luc inh, SR-BI DiI inh)
N#Cc1c(C(F)(F)F)cc(-c2ccccc2)nc1SCC(=O)Nc1sc2c(c1C#N)CCC2	SR-BI DiI inh 106 (no result: Env fusion inh)
Cn1c(SCC(=O)N2CCN(c3cccc(Cl)c3)CC2)nnc1-c1ccncc1	Env fusion inh 98
O=C(Nc1ccccc1N1CCN(C(=O)c2ccc(Cl)cc2)CC1)c1cccc(F)c1	SR-BI DiI inh 74
O=C(CSC1=NNC(c2ccccn2)S1)Nc1cccc(Cl)c1 (centres undefined)	SR-BI DiI inh 78
Cc1cccc(C)c1NC(=O)CSc1nc(-c2ccco2)cc(C(F)(F)F)n1	none (no result: Env fusion inh)
CC[C@@]1(O)C(=O)OCc2c1cc1n(c2=O)Cc2cc3c(N)cccc3nc2-1	Env fusion inh 67.7
CC(C)[C@H](NC(=O)c1ccco1)C(=O)NC12CC3CC(CC(C3)C1)C2	Env fusion inh 58 (no result: PglD DTNB)
Nc1c2c(nc3ccccc13)CCCC2	none
CN(C)C(=O)[C@H]1[C@H](CO)[C@H]2Cn3c(ccc(C4=CCCCC4)c3=O)[C@@H]1N2Cc1cccnc1	none (no result: Rtt109 Vps75, Env fusion inh, SR-BI uptake up, Glyco luc inh, SR-BI DiI inh)
O=S(=O)(Nc1cc(Sc2ncn[nH]2)c(O)c2ccccc12)c1ccccc1	Rtt109 Vps75 active (no result: PglD DTNB)
CC1=Nc2ccccc2/C1=C/c1nc(-c2ccc(C)s2)oc1O	SR-BI DiI inh 103 (no result: PglD DTNB)
O=C(NNC(=O)c1cccc2ccccc12)c1ccc(Cl)cc1	none (no result: Env fusion inh)
CC1=NN(c2nc(-c3ccc(C)cc3)cs2)C(=O)C1N=Nc1ccccc1O (centres undefined)	SR-BI DiI inh 152 (no result: PglD DTNB)
CCOc1cc(NC(=S)NCC2CCCO2)c(OCC)cc1NC(=O)c1ccccc1C (centres undefined)	none
CCCCOc1ccc(C(=O)NCCc2ccccc2)cc1	none
CCOC(=O)c1ccccc1NC(=O)Cn1c(=O)n(Cc2ccccc2)c(=O)c2c(C)c(C)sc21	Env fusion inh 58 (no result: PglD DTNB)
O=C(Nc1ccc(N2CCN(C(=O)c3ccc(Cl)cc3)CC2)cc1)c1ccc2c(c1)OCCO2	Env fusion inh 86
CN(C)CC1CCC/C(=C\c2ccc(OC(=O)c3ccc(Cl)cc3)cc2)C1=O (centres undefined)	Env fusion inh 60 (no result: PglD DTNB)
CCCCCCc1ccc(OC(=O)c2ccncc2)cc1	none
COc1cc(CN2CCN(C(=O)c3ccc(-c4ccccc4)cc3)CC2)cc(OC)c1OC	SR-BI DiI inh 84
CN1c2ccc(-c3cccc(F)c3)cc2[C@H]2[C@H](CCN2C(=O)C2CC2)[C@@H]1CO	none (no result: Rtt109 Vps75, Env fusion inh, SR-BI uptake up, Glyco luc inh, SR-BI DiI inh)
CC(C)C[C@@H](COCc1cccc(Cl)c1)N1CCN(C(=O)c2ccc(C(F)(F)F)cc2)CCC1=O	Env fusion inh 56.8 (no result: Rtt109 Vps75, SR-BI uptake up, Glyco luc inh, PglD DTNB, SR-BI DiI inh)
O=C(C[C@@H]1CC[C@H](NC(=O)Cc2ccccn2)[C@H](CO)O1)NCCCN1CCOCC1	none (no result: Rtt109 Vps75, SR-BI uptake up, Glyco luc inh, SR-BI DiI inh)
CN(C)CCCNC(=O)C[C@@H]1CC[C@@H]2[C@H](COc3ccc(NC(=O)C4CCC4)cc3C(=O)N2C)O1	none (no result: Rtt109 Vps75, Env fusion inh, SR-BI uptake up, Glyco luc inh, SR-BI DiI inh)
O=C(CSc1nc(-c2ccccc2)cc(C(F)(F)F)n1)NCc1ccco1	none
CN(C)CC(=O)Nc1ccc2c(c1)[C@@H]1C[C@@H](CC(=O)NCc3ccccc3)O[C@@H](CO)[C@@H]1O2	none (no result: Rtt109 Vps75, SR-BI uptake up, Glyco luc inh, SR-BI DiI inh)
C/C=C/c1cnc2c(c1)C(=O)N([C@@H](C)CO)C[C@@H](C)[C@H](CN(C)Cc1ccc3c(c1)OCO3)O2	none (no result: Rtt109 Vps75, SR-BI uptake up, Glyco luc inh, SR-BI DiI inh)
